{"source": "ChEMBL document CHEMBL3600344", "about": "“Novel thiourea-based sirtuin inhibitory warheads” (Bioorg Med Chem Lett, 2015)", "key": {"[1]": {"assay": "Antioxidant activity assessed as inhibition of superoxide radical anion generation at 200 uM after 5 mins in presence of NBT and NADH relative to control", "format": "physicochemical"}, "[2]": {"biological_target": "T1, NAD-dependent protein deacetylase sirtuin-1 (Homo sapiens, UniProt Q96EB6)", "T1 sequence (Q96EB6 whole entry)": "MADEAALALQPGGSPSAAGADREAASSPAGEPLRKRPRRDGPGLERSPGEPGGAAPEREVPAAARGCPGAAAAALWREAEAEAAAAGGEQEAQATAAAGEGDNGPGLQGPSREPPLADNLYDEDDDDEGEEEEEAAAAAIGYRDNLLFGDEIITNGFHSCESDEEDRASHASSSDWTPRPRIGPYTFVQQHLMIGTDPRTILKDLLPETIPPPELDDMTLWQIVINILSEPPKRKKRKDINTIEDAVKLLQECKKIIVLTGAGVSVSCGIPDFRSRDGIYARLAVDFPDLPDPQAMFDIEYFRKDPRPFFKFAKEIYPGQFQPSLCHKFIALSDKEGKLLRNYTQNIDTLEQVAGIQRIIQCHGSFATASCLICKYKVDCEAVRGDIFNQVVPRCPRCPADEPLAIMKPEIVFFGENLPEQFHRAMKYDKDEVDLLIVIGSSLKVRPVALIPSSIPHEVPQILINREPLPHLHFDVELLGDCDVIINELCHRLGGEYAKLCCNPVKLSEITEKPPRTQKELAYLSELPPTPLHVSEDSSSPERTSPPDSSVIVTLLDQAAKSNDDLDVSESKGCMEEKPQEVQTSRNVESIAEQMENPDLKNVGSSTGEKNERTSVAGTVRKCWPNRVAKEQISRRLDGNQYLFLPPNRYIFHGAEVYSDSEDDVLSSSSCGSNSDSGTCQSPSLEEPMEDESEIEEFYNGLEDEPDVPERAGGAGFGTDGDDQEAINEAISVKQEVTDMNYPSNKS", "assay": "Inhibition of human His6 or GST-tagged SIRT1 using H2N-HK-(Nepsilon-acetyl-lysine)-LM-COOH as substrate after 10 mins by HPLC analysis"}, "[3]": {"biological_target": "T2, NAD-dependent protein deacetylase sirtuin-3, mitochondrial (Homo sapiens, UniProt Q9NTG7)", "T2 sequence (Q9NTG7 whole entry)": "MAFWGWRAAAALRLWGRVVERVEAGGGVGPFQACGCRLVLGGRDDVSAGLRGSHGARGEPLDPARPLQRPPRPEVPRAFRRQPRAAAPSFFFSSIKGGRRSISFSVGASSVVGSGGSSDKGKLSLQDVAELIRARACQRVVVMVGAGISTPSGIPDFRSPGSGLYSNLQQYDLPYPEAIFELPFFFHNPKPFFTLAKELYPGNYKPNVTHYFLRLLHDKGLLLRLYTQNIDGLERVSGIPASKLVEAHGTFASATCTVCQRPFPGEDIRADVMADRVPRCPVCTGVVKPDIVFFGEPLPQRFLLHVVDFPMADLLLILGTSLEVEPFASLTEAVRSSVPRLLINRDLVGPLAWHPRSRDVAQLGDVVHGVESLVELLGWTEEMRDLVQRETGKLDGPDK", "assay": "Inhibition of human His6-tagged SIRT3 using H2N-HK-(Nepsilon-acetyl-lysine)-LM-COOH as substrate after 8 mins by HPLC analysis"}, "[4]": {"biological_target": "T3, NAD-dependent protein deacetylase sirtuin-2 (Homo sapiens, UniProt Q8IXJ6)", "T3 sequence (Q8IXJ6 whole entry)": "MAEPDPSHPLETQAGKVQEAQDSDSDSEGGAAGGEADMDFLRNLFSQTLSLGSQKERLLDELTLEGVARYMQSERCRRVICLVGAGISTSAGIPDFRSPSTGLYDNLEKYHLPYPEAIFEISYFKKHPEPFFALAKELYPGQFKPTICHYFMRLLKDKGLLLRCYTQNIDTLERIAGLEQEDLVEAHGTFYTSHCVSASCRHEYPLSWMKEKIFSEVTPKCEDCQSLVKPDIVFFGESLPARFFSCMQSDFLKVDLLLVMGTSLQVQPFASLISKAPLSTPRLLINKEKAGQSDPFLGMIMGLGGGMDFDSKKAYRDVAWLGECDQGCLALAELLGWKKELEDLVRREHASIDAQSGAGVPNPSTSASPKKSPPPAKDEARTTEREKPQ", "assay": "Inhibition of human His6-tagged SIRT2 using H2N-HK-(Nepsilon-acetyl-lysine)-LM-COOH as substrate after 10 mins by HPLC analysis"}, "[5]": {"assay": "Stability of the compound assessed as Streptomyces griseus pronase-mediated degradation by measuring compound remaining at 160 uM after 60 mins by HPLC analysis", "format": "ADME", "conditions": "read-out: Stability", "outline": "(§1)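 Compound incubated with pronase (broad-specificity protease mixture), percent compound remaining followed over time up to 60 min; a control peptide incubated under the same condition.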"}, "[6]": {"biological_target": "NAD-dependent protein deacylase sirtuin-5, mitochondrial (Homo sapiens, UniProt Q9NXA8)", "sequence (Q9NXA8 whole entry)": "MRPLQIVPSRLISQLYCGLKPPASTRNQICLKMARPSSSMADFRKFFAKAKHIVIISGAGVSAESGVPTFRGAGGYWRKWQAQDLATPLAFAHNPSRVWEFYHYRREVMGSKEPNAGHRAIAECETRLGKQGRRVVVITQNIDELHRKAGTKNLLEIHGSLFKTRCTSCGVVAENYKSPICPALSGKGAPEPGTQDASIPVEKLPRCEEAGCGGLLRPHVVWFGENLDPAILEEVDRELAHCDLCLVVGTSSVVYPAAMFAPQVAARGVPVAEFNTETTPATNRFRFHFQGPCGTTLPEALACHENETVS", "assay": "Inhibition of human SIRT5 using CH3CONH-AR-(Nepsilon-succinyl-lysine)-ST-CONH2 as substrate after 5 mins by HPLC analysis"}, "[7]": {"biological_target": "NAD-dependent protein deacylase sirtuin-6 (Homo sapiens, UniProt Q8N6T7)", "sequence (Q8N6T7 whole entry)": "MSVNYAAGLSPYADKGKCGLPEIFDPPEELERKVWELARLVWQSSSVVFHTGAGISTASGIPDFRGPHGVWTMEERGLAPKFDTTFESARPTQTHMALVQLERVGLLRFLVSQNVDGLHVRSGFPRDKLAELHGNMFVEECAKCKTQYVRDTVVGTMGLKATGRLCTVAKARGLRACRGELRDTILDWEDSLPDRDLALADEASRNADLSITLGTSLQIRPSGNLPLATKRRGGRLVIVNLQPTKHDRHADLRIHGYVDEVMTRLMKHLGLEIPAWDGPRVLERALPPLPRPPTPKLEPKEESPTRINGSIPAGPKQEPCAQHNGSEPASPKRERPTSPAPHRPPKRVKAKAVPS", "assay": "Inhibition of human SIRT6 using H2N-EALPK-(Nepsilon-myristoyl-lysine)-TGGPQ-CONH2 as substrate after 12 mins by HPLC analysis"}, "[8]": {"assay": "Stability of the compound assessed as Streptomyces griseus pronase-mediated degradation at 160 uM measured within 3 mins by HPLC analysis", "format": "ADME", "conditions": "0.05 h", "outline": "as §1"}}, "note": "Peptide text beside a SMILES is read from it."}
{"smiles": "CC(=O)NCCCC[C@H](NC(=O)[C@H](CCCCNC(C)=S)NC(=O)[C@H](CCCCNC(C)=O)NC(C)=O)C(N)=O", "values": [{"measurement": "inhibition (INH)", "setting": "[1]", "result": 6, "unit": "%"}]}
{"smiles": "CC(=O)NCCCC[C@H](NC(=O)[C@H](CCCCNC(N)=S)NC(=O)[C@H](CCCCNC(C)=O)NC(C)=O)C(N)=O", "values": [{"measurement": "IC50", "setting": "[2]", "result": 49.9, "unit": "µM"}, {"measurement": "IC50", "setting": "[3]", "result": 5.4, "unit": "µM"}, {"measurement": "IC50", "setting": "[4]", "result": 30.4, "unit": "µM"}]}
{"smiles": "CNC(=S)NCCCC[C@H](NC(=O)[C@H](CCCCNC(C)=O)NC(C)=O)C(=O)N[C@@H](CCCCNC(C)=O)C(N)=O", "values": [{"measurement": "remaining at 1 h, 160 µM", "setting": "[5]", "result": 88, "unit": "%"}, {"measurement": "inhibition (INH)", "setting": "[1]", "result": 50, "unit": "%"}, {"measurement": "IC50", "setting": "[2]", "result": 5.6, "unit": "µM"}, {"measurement": "IC50", "setting": "[3]", "result": 2.2, "unit": "µM"}, {"measurement": "IC50", "setting": "[4]", "result": 1.65, "unit": "µM"}]}
{"smiles": "CC(=O)NCCCC[C@H](NC(=O)[C@H](CCCCNC(=S)Nc1ccccc1)NC(=O)[C@H](CCCCNC(C)=O)NC(C)=O)C(N)=O", "values": [{"measurement": "IC50", "setting": "[2]", "result": 62.9, "unit": "µM"}]}
{"smiles": "CC(=O)NCCCC[C@H](NC(=O)[C@H](CCCCNC(=S)NCC(=O)O)NC(=O)[C@H](CCCCNC(C)=O)NC(C)=O)C(N)=O", "values": [{"measurement": "IC50", "setting": "[6]", "result": "> 100", "unit": "µM"}]}
{"smiles": "CC(=O)NCCCC[C@H](NC(=O)[C@H](CCCCNC(=S)NCCC(=O)O)NC(=O)[C@H](CCCCNC(C)=O)NC(C)=O)C(N)=O", "values": [{"measurement": "IC50", "setting": "[6]", "result": 5, "unit": "µM"}, {"measurement": "IC50", "setting": "[7]", "result": 2400, "unit": "µM"}]}
{"smiles": "CC(=O)NCCCC[C@H](NC(=O)[C@H](CCCCNC(=S)NCCCC(=O)O)NC(=O)[C@H](CCCCNC(C)=O)NC(C)=O)C(N)=O", "values": [{"measurement": "IC50", "setting": "[6]", "result": "> 100", "unit": "µM"}]}
{"smiles": "CSCC[C@H](NC(=O)[C@H](CC(C)C)NC(=O)[C@H](CCCCNC(C)=O)NC(=O)[C@H](CCCCN)NC(=O)[C@@H](N)Cc1cnc[nH]1)C(=O)O", "note": "(H-HKK(Ac)LM-OH)", "values": [{"measurement": "Stability", "setting": "[8]", "result": "Unstable"}]}
